Experimental data: ChEMBL document CHEMBL1157224, “2-substituted furans from the roots of Polyalthia evecta” (J Nat Prod, 2006)
Values after ≈ are worked out from the molar mass of the structure shown.

Columns and labels:
Human alphaherpesvirus 1 = assay: Antiviral activity against HSV1; format: functional, organism-based
How it was run: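 Herpes simplex type 1 antiviral test by colorimetric method per Skehan; IC50 read-out; acyclovir as reference.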

[1] = system: Mycobacterium tuberculosis; assay: Antimicrobial activity against Mycobacterium tuberculosis H37Ra by microplate alamar blue assay; format: functional
How it was run: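 M. tuberculosis H37Ra in microplate Alamar Blue assay; MIC read-out; isoniazid and kanamycin sulfate as reference drugs.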

Plasmodium falciparum [2] = assay: Antimicrobial activity against Plasmodium falciparum; format: functional, organism-based
How it was run: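 P. falciparum K1 (multidrug-resistant) kept in culture per Trager–Jensen; microculture radioisotope test; growth read as [3H]-hypoxanthine uptake; IC50 = concentration giving 50% fewer parasites; artemisinin as reference standard.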

Plasmodium falciparum [3] = assay: Antimalarial activity against Plasmodium falciparum K1 by [3H]hypoxanthine uptake; format: functional, organism-based
How it was run: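 Multidrug-resistant K1 parasites cultured per Trager–Jensen. In vitro microculture radioisotope test, with parasite growth read as [3H]-hypoxanthine uptake. IC50 is the concentration giving 50% reduction in parasite growth. Artemisinin run as standard.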

NCI-H187 = assay: Cytotoxicity against human NCI-H187 cells; format: functional, cell-based
How it was run: (§1)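 Human breast cancer (BC) and small cell lung cancer (NCI-H187) lines; colorimetric assay per Skehan; IC50 read-out; ellipticine as reference.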

[4] = Cytotoxicity against human BC clls; format: functional, cell-based; how it was run: as §1

Structure (SMILES)	IC50 (Human alphaherpesvirus 1)	MIC [1]	also measured
Nc1nc2c(ncn2COCCO)c(=O)[nH]1 [ACYCLOVIR]	1.1 µg/mL (≈ 4.88 µM)		
NNC(=O)c1ccncc1 [ISONIAZID]		0.04 µg/mL (≈ 0.292 µM)	
NC[C@H]1O[C@H](O[C@H]2[C@H](O)[C@@H](O[C@H]3O[C@H](CO)[C@@H](O)[C@H](N)[C@H]3O)[C@H](N)C[C@@H]2N)[C@H](O)[C@@H](O)[C@@H]1O.O=S(=O)(O)O [KANAMYCIN SULFATE]		2 µg/mL	
COC(=O)CCCC#CC#CCCCCCCCCCCCc1ccco1			IC50 (Plasmodium falciparum [2]): 3.7 µg/mL (≈ 9.99 µM)
C[C@@H]1CC[C@H]2[C@@H](C)C(=O)O[C@@H]3O[C@@]4(C)CC[C@@H]1[C@]32OO4 [ARTEMISININ]			IC50 (Plasmodium falciparum [3]): 0.001 µg/mL (≈ 0.00354 µM)
OCCCCCCCCCCCCCC#CC#CCCCCc1ccco1		6.25 µg/mL (≈ 16.9 µM)	IC50 (NCI-H187): 12.4 µg/mL (≈ 33.5 µM)
COC(=O)CCCC#CCCCCCCCCCCCCCc1ccco1		3.1 µg/mL (≈ 8.28 µM)	
Cc1c2ccncc2c(C)c2c1[nH]c1ccccc12 [ELLIPTECINE]			IC50 [4]: 0.32 µg/mL (≈ 1.3 µM)
O=C(O)CCCC#CC#CCCCCCCCCCCCc1ccco1	47 µg/mL (≈ 132 µM)		IC50 (Plasmodium falciparum [2]): 50 µg/mL (≈ 140 µM)
O=C(O)CCCC#CCCCCCCCCCCCCCc1ccco1	19.4 µg/mL (≈ 53.8 µM)		
